From ChEMBL document CHEMBL1137547, “Synthesis and antifungal activities of novel 2-aminotetralin derivatives” (2007)
≈ marks a conversion by molar mass, not a printed value.

How the values were obtained:
Assay type in all cases: functional
[1] = tested on: Candida albicans; assay: Antifungal activity against Candida albicans after 24 hrs
Method in brief: (§1)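 Candida yeasts were tested by NCCLS microdilution in RPMI 1640 buffered with 0.165 M MOPS and incubated at 35 °C. Compounds were dissolved in DMSO and serially diluted in medium. Isolates came from ATCC or the clinic. The MIC was read at 24 h as the lowest concentration achieving ≥80% growth inhibition versus the control.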

[2] = tested on: Candida parapsilosis; assay: Antifungal activity against Candida parapsilosis after 24 hrs; settings: Lodderomyces parapsilosis; method in brief: as §1
[3] = tested on: Cryptococcus neoformans; assay: Antifungal activity against Cryptococcus neoformans after 72 hrs
Method in brief: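 Cryptococcus neoformans was tested by NCCLS serial dilution in MOPS-buffered (0.165 M) RPMI 1640 at 35 °C. Compounds were dissolved in DMSO and diluted in medium. The MIC was read at 72 h as the lowest concentration giving turbidity inhibition of ≥80% relative to the growth control.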

[4] = tested on: Trichophyton rubrum; assay: Antifungal activity against Trichophyton rubrum
Method in brief: (§2)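 Dermatophytes were tested by NCCLS serial dilution in RPMI 1640 with 0.165 M MOPS and incubated at 28 °C. Compounds were dissolved in DMSO and diluted in medium. Strains came from ATCC or clinical isolates. The MIC was read at 7 d as the lowest concentration reducing turbidity by ≥80% relative to the drug-free control.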

[5] = tested on: Fonsecaea compacta; assay: Antifungal activity against Fonsecaea compacta
Method in brief: (§3)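 NCCLS broth serial dilution in RPMI 1640 buffered with 0.165 M MOPS. Compounds were dissolved in DMSO and serially diluted in medium. Strains came from ATCC or clinical isolates. The growth MIC for filamentous fungi was read at 7 d, taken as the lowest concentration giving ≥80% turbidity inhibition versus the growth control.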

[6] = tested on: Aspergillus fumigatus; assay: Antifungal activity against Aspergillus fumigatus; method in brief: as §3
[7] = tested on: Microsporum; assay: Antifungal activity against Microsporum gypseum; method in brief: as §2
[8] = tested on: Candida albicans; assay: Antifungal activity against fluconazole-resistant Candida albicans 0511655 after 24 hrs
Method in brief: (§4)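 Broth serial dilution MIC per NCCLS in 96-well format; medium RPMI 1640 buffered with 0.165 M MOPS; compounds dissolved in DMSO and serially diluted in medium; clinical C. albicans isolates incubated at 35 °C, read at 24 h; MIC = lowest concentration giving turbidity […] inhibition relative to growth control; fluconazole and I-6 as control drugs.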

[9] = tested on: Candida albicans; assay: Antifungal activity against fluconazole-resistant Candida albicans 01010 after 24 hrs; method in brief: as §4
[10] = tested on: Candida albicans; assay: Antifungal activity against fluconazole-resistant Candida albicans 18 after 24 hrs; method in brief: as §4
[11] = tested on: Candida albicans; assay: Antifungal activity against fluconazole-resistant Candida albicans 25 after 24 hrs; method in brief: as §4

| SMILES | MIC [1] | MIC [2] | MIC [3] | MIC [4] | MIC [5] | MIC [6] | MIC [7] | MIC [8] | MIC [9] | MIC [10] | MIC [11] |
| --- | --- | --- | --- | --- | --- | --- | --- | --- | --- | --- | --- |
| CCCCCCCCNC1CCc2cc(OC)ccc2C1 (stereo not drawn) | 0.0625 µM (≈ 0.0181 µg/mL) | 16 µM (≈ 4.63 µg/mL) | 16 µM (≈ 4.63 µg/mL) | 8 µM (≈ 2.32 µg/mL) | 8 µM (≈ 2.32 µg/mL) | > 64 µM | 8 µM (≈ 2.32 µg/mL) | 8 µM (≈ 2.32 µg/mL) | 16 µM (≈ 4.63 µg/mL) | 8 µM (≈ 2.32 µg/mL) | 8 µM (≈ 2.32 µg/mL) |
| CCCCCCCCNC1CCc2cc(O)ccc2C1 (stereo not drawn) | 0.0625 µM (≈ 0.0172 µg/mL) | 16 µM (≈ 4.41 µg/mL) | 8 µM (≈ 2.2 µg/mL) | 4 µM (≈ 1.1 µg/mL) | 2 µM (≈ 0.551 µg/mL) | > 64 µM | 16 µM (≈ 4.41 µg/mL) | 4 µM (≈ 1.1 µg/mL) | 4 µM (≈ 1.1 µg/mL) | 4 µM (≈ 1.1 µg/mL) | 2 µM (≈ 0.551 µg/mL) |
| CCCCCCCCCNC1CCc2c(cccc2OC)C1 (stereo not drawn) | 0.0625 µM (≈ 0.019 µg/mL) | 0.5 µM (≈ 0.152 µg/mL) | 2 µM (≈ 0.607 µg/mL) | 2 µM (≈ 0.607 µg/mL) | 0.5 µM (≈ 0.152 µg/mL) | 8 µM (≈ 2.43 µg/mL) | 4 µM (≈ 1.21 µg/mL) | 16 µM (≈ 4.86 µg/mL) | 16 µM (≈ 4.86 µg/mL) | 16 µM (≈ 4.86 µg/mL) | 8 µM (≈ 2.43 µg/mL) |
| CCCCCCCCCNC1CCc2cc(O)ccc2C1 (stereo not drawn) | 0.0625 µM (≈ 0.0181 µg/mL) | 4 µM (≈ 1.16 µg/mL) | 0.5 µM (≈ 0.145 µg/mL) | 1 µM (≈ 0.289 µg/mL) | 1 µM (≈ 0.289 µg/mL) | 32 µM (≈ 9.26 µg/mL) | 0.5 µM (≈ 0.145 µg/mL) | 4 µM (≈ 1.16 µg/mL) | 4 µM (≈ 1.16 µg/mL) | 4 µM (≈ 1.16 µg/mL) | 2 µM (≈ 0.579 µg/mL) |
| CCCCCCCCCCNC1CCc2cc(O)ccc2C1 (stereo not drawn) | 0.0625 µM (≈ 0.019 µg/mL) | 2 µM (≈ 0.607 µg/mL) | 1 µM (≈ 0.303 µg/mL) | 0.0625 µM (≈ 0.019 µg/mL) | 0.25 µM (≈ 0.0759 µg/mL) | 16 µM (≈ 4.86 µg/mL) | 8 µM (≈ 2.43 µg/mL) | 2 µM (≈ 0.607 µg/mL) | 4 µM (≈ 1.21 µg/mL) | 2 µM (≈ 0.607 µg/mL) | 2 µM (≈ 0.607 µg/mL) |
| CCCCCCCCCCNC1CCc2cccc(O)c2C1 (stereo not drawn) | 0.0625 µM (≈ 0.019 µg/mL) | 16 µM (≈ 4.86 µg/mL) | 16 µM (≈ 4.86 µg/mL) | 8 µM (≈ 2.43 µg/mL) | 64 µM (≈ 19.4 µg/mL) |  | > 64 µM | 16 µM (≈ 4.86 µg/mL) | 16 µM (≈ 4.86 µg/mL) | 16 µM (≈ 4.86 µg/mL) | 4 µM (≈ 1.21 µg/mL) |
| CCCCCCCCCCNC1CCc2ccc(OC)cc2C1 (stereo not drawn) | 0.0625 µM (≈ 0.0198 µg/mL) | 0.25 µM (≈ 0.0794 µg/mL) | 1 µM (≈ 0.318 µg/mL) | 1 µM (≈ 0.318 µg/mL) | 1 µM (≈ 0.318 µg/mL) | 16 µM (≈ 5.08 µg/mL) | 2 µM (≈ 0.635 µg/mL) | 4 µM (≈ 1.27 µg/mL) | 4 µM (≈ 1.27 µg/mL) | 4 µM (≈ 1.27 µg/mL) | 2 µM (≈ 0.635 µg/mL) |
| CCCCCCCCCCNC1CCc2c(O)cccc2C1 (stereo not drawn) | 0.0312 µM (≈ 0.00948 µg/mL) | 32 µM (≈ 9.71 µg/mL) | 1 µM (≈ 0.303 µg/mL) | 4 µM (≈ 1.21 µg/mL) | 1 µM (≈ 0.303 µg/mL) | > 64 µM | 1 µM (≈ 0.303 µg/mL) | 32 µM (≈ 9.71 µg/mL) | 16 µM (≈ 4.86 µg/mL) | 32 µM (≈ 9.71 µg/mL) | 32 µM (≈ 9.71 µg/mL) |
| CCCCCCCCCCCCCCNC1CCc2c(cccc2OC)C1 (stereo not drawn) | > 64 µM | > 64 µM | 32 µM (≈ 12 µg/mL) | 8 µM (≈ 2.99 µg/mL) | 64 µM (≈ 23.9 µg/mL) | > 64 µM | > 64 µM |  |  |  |  |
| CCCCCCCCCNC1CCc2cc(OC)ccc2C1 (stereo not drawn) | 0.0625 µM (≈ 0.019 µg/mL) | 0.5 µM (≈ 0.152 µg/mL) | 4 µM (≈ 1.21 µg/mL) | 1 µM (≈ 0.303 µg/mL) | 2 µM (≈ 0.607 µg/mL) | 64 µM (≈ 19.4 µg/mL) | 4 µM (≈ 1.21 µg/mL) | 0.0625 µM (≈ 0.019 µg/mL) | 0.125 µM (≈ 0.0379 µg/mL) | 0.0625 µM (≈ 0.019 µg/mL) | 0.0625 µM (≈ 0.019 µg/mL) |
| CCCCCCCCCCNC1CCc2c(cccc2OC)C1 (stereo not drawn) | 0.0312 µM (≈ 0.00992 µg/mL) | 8 µM (≈ 2.54 µg/mL) | 1 µM (≈ 0.318 µg/mL) | 1 µM (≈ 0.318 µg/mL) | 1 µM (≈ 0.318 µg/mL) | 16 µM (≈ 5.08 µg/mL) | 4 µM (≈ 1.27 µg/mL) | 8 µM (≈ 2.54 µg/mL) | 8 µM (≈ 2.54 µg/mL) | 4 µM (≈ 1.27 µg/mL) | 4 µM (≈ 1.27 µg/mL) |
| C[C@@H]1[C@H](O)[C@@H](C)/C=C/C=C/C=C/C=C/C=C/C=C/C=C/[C@H](O[C@@H]2O[C@H](C)[C@@H](O)[C@H](N)[C@@H]2O)C[C@@H]2O[C@](O)(C[C@@H](O)C[C@@H](O)[C@H](O)CC[C@@H](O)C[C@@H](O)CC(=O)O[C@H]1C)C[C@H](O)[C@H]2C(=O)O [AMPHOTERICIN B] |  |  |  |  |  |  |  | 0.25 µM (≈ 0.231 µg/mL) | 0.64 µM (≈ 0.591 µg/mL) | 2 µM (≈ 1.85 µg/mL) | 0.5 µM (≈ 0.462 µg/mL) |
| OC(Cn1cncn1)(Cn1cncn1)c1ccc(F)cc1F [FLUCONAZOLE] | 8 µM (≈ 2.45 µg/mL) | 0.5 µM (≈ 0.153 µg/mL) | 2 µM (≈ 0.613 µg/mL) | 1 µM (≈ 0.306 µg/mL) | 16 µM (≈ 4.9 µg/mL) | > 64 µM | 16 µM (≈ 4.9 µg/mL) | > 64 µM | > 64 µM | > 64 µM | > 64 µM |
| CCC(C)n1ncn(-c2ccc(N3CCN(c4ccc(OCC5COC(Cn6cncn6)(c6ccc(Cl)cc6Cl)O5)cc4)CC3)cc2)c1=O (stereo not drawn) [ITRACONAZOLE] |  |  |  |  |  |  |  | 64 µM (≈ 45.2 µg/mL) | > 64 µM | > 64 µM | > 64 µM |
| CC(=O)N1CCN(c2ccc(OC[C@@H]3CO[C@@](Cn4ccnc4)(c4ccc(Cl)cc4Cl)O3)cc2)CC1 [KETOCONAZOLE] |  |  |  |  |  |  |  | 8 µM (≈ 4.25 µg/mL) | 8 µM (≈ 4.25 µg/mL) | 4 µM (≈ 2.13 µg/mL) | 8 µM (≈ 4.25 µg/mL) |
| CN(C/C=C/C#CC(C)(C)C)Cc1cccc2ccccc12 [TERBINAFINE] |  |  |  |  |  |  |  | 8 µM (≈ 2.33 µg/mL) | 32 µM (≈ 9.33 µg/mL) | 8 µM (≈ 2.33 µg/mL) | 4 µM (≈ 1.17 µg/mL) |
